Reference: ChEMBL document CHEMBL4428101, “The Oncolytic Efficacy and in Vivo Pharmacokinetics of [2-(4-Chlorophenyl)quinolin-4-yl](piperidine-2-yl)methanol (Vacquinol-1) Are Governed by Distinct Stereochemical Features” (J Med Chem, 2016)
pIC50: −log10 of the molar value. Active and inactive are the calls of the source. The calls are words filed in the database; no cut-off is given here.

Legend:
[1] = Cytotoxicity against patient-derived U3013MG cells assessed as reduction in cell viability after 48 hrs by Celltiter-Glo reagent based assay; assay type: functional; conditions: Homo sapiens
U3013MG [2] = test: Cytotoxicity against patient-derived U3013MG cells assessed as induction of catastrophic vacuolization at 5 uM after 4 to 8 hrs by light microscopy; assay type: functional, cell-based; conditions: Homo sapiens
In short: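 U3013 glioblastoma cells in 384-well plates were examined by light microscopy at 4 h intervals for large lucent intracellular vacuoles, with bright-field imaging at 37 °C, 5% CO2.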

[3] = Cmax in NMRI mouse brain at 2 mg/kg, iv administered as single dose measured after 144 hrs by UPLC-MS/MS analysis; assay type: ADME, organism-based; parameters: dose 2 mg/kg, route intravenous
In short: (§1)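 Single dose to male NMRI mice, i.v. tail vein under light isoflurane or p.o. gavage without anesthesia. Blood by orbital plexus into EDTA, plasma by centrifugation at +4 °C; brains homogenized in 4 mL PBS (pH 7.4) per g. Sampled 15 min to 144 h, n = 3 per time point. UPLC-MS/MS with internal standard; noncompartmental analysis of composite mean profiles using nominal times and doses.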

[4] = Cmax in NMRI mouse brain at 20 mg/kg, po administered as single dose through gavage measured after 144 hrs by UPLC-MS/MS analysis; assay type: ADME, organism-based; parameters: dose 20 mg/kg, route oral; in short: as §1
[5] = AUClast in NMRI mouse brain at 2 mg/kg, iv administered as single dose measured after 144 hrs by UPLC-MS/MS analysis; assay type: ADME, organism-based; parameters: dose 2 mg/kg, time < 144 hr, route intravenous; in short: as §1
[6] = AUClast in NMRI mouse brain at 20 mg/kg, po administered as single dose through gavage measured after 144 hrs by UPLC-MS/MS analysis; assay type: ADME, organism-based; parameters: dose 20 mg/kg, time < 144 hr, route oral; in short: as §1
[7] = Tlast in NMRI mouse brain at 2 mg/kg, iv administered as single dose by UPLC-MS/MS analysis; assay type: ADME, organism-based; conditions: in vivo; in short: as §1
[8] = Tlast in NMRI mouse brain at 20 mg/kg, po administered as single dose through gavage by UPLC-MS/MS analysis; assay type: ADME, organism-based; conditions: in vivo; in short: as §1
[9] = Half life in NMRI mouse brain at 2 mg/kg, iv administered as single dose by UPLC-MS/MS analysis; assay type: ADME, organism-based; in short: as §1
[10] = Half life in NMRI mouse brain at 20 mg/kg, po administered as single dose through gavage by UPLC-MS/MS analysis; assay type: ADME, organism-based; in short: as §1
[11] = Oral bioavailability in NMRI mouse brain at 20 mg/kg administered as single dose through gavage measured after 144 hrs by UPLC-MS/MS analysis; assay type: ADME, organism-based; in short: as §1
[12] = AUClast in NMRI mouse plasma at 2 mg/kg, iv administered as single dose measured up to 144 hrs post dose by UPLC-MS/MS analysis; assay type: ADME, organism-based; parameters: time < 144 hr, dose 2 mg/kg, route intravenous; in short: as §1
[13] = AUClast in NMRI mouse plasma at 20 mg/kg, po administered as single dose through gavage measured up to 144 hrs post dose by UPLC-MS/MS analysis; assay type: ADME, organism-based; parameters: dose 20 mg/kg, time < 144 hr, route oral; in short: as §1
[14] = Tlast in NMRI mouse plasma at 2 mg/kg, iv administered as single dose by UPLC-MS/MS analysis; assay type: ADME, organism-based; conditions: in vivo; in short: as §1
[15] = Tlast in NMRI mouse plasma at 20 mg/kg, po administered as single dose through gavage by UPLC-MS/MS analysis; assay type: ADME, organism-based; conditions: in vivo; in short: as §1
[16] = Half life in NMRI mouse plasma at 20 mg/kg, po administered as single dose through gavage by UPLC-MS/MS analysis; assay type: ADME, organism-based; in short: as §1
[17] = Toxicity in NMRI mouse assessed as drug tolerance at 2 mg/kg, iv administered as single dose up to 144 hrs; assay type: organism-based; conditions: in vivo
[18] = Toxicity in NMRI mouse assessed as drug tolerance at 20 mg/kg, po administered as single dose through gavage up to 144 hrs; assay type: organism-based; conditions: in vivo
[19] = CNS toxicity in NMRI mouse at 2 mg/kg, iv administered as single dose up to 144 hrs; assay type: organism-based; conditions: in vivo
[20] = CNS toxicity in NMRI mouse at 20 mg/kg, po administered as single dose through gavage up to 144 hrs; assay type: organism-based; conditions: in vivo
[21] = Systemic toxicity in NMRI mouse at 2 mg/kg, iv administered as single dose up to 144 hrs; assay type: organism-based; conditions: in vivo
[22] = Systemic toxicity in NMRI mouse at 20 mg/kg, po administered as single dose through gavage up to 144 hrs; assay type: organism-based; conditions: in vivo
[23] = Fraction unbound in NMRI mouse plasma at 5 uM by LC-MS based equilibrium dialysis method; assay type: ADME, cell-free
In short: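 Equilibrium dialysis across a semipermeable membrane, 100% mouse plasma against pH 7.4 buffer, 5 μM compound at 0.5% final DMSO, 37 °C. Both sides sampled after equilibration. Duplicate incubations, reported as averages.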

[24] = Ratio of drug level in NMRI mouse brain to plasma at 2 mg/kg, iv or 20 mg/kg, po administered as single dose through gavage measured up to 144 hrs post dose by UPLC-MS/MS analysis; assay type: ADME, organism-based; conditions: brain and plasma, read-out: BPR; in short: as §1
[25] = Toxicity in 2 days post fertilized zebra fish embryo assessed as effect on larval development up to 50 uM; parameters: species or system Danio rerio; conditions: zebrafish, 48 h
In short: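 Zebrafish embryos were exposed to rising concentrations up to 50 μM or to vehicle, and larval development was scored visually at 2 days post-fertilization.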

U3013MG [26] = test: Antitumor activity against GFP-labeled human U3013MG cells orthotopically xenografted in 2 days post fertilized zebra fish embryo assessed as reduction in tumor cells at 30 uM measured 6 days post transplantation by fluorescence assay; assay type: functional, cell-based
In short: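 U3013 cells labeled with Cell Tracker Green; about 3000 cells injected into the brain ventricle of 2 dpf Mitfa-morpholino larvae. Three embryos per well in 200 μL egg water holding compound or 0.1% DMSO, renewed every 6 h. Imaged 6 days post-transplantation; tumor burden from GFP fluorescence intensity and counts of larvae with grafted cells.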

[27] = Toxicity in 2 days post fertilized zebra fish embryo orthotopically xenografted with GFP-labeled human U3013MG cells assessed as larval development defect at 30 uM; parameters: species or system Danio rerio; conditions: zebrafish, 48 h
[28] = Cytotoxicity against patient-derived U3013MG cells assessed as reduction in cell viability by Celltiter-Glo reagent based assay; assay type: functional; conditions: Homo sapiens
[29] = Half life in NMRI mouse plasma at 2 mg/kg, iv administered as single dose by UPLC-MS/MS analysis; assay type: ADME, organism-based; in short: as §1

O[C@@H](c1cc(-c2ccc(Cl)cc2)nc2ccccc12)[C@@H]1CCCCN1 (single isomer, unassigned)
pIC50 [1]: 5.00 | Activity (U3013MG [2]): inactive

Cc1noc(C)c1-c1cc(C(O)C2CCCCN2)c2ccccc2n1 (stereo not given)
pIC50 [1]: < 4.30

CCCN(CCC)C(=O)c1ccc(-c2cc([C@@H](O)[C@@H]3CCCCN3)c3ccccc3n2)cc1 (relative stereo)
pIC50 [1]: 4.45

OC(c1cc(-c2ccsc2)nc2ccccc12)C1CCCCN1 (stereo not given)
pIC50 [1]: 4.58

Cc1ccc(-c2cc([C@@H](O)[C@@H]3CCCCN3)c3ccccc3n2)cc1C#N (relative stereo)
pIC50 [1]: 4.49

OC(c1cc(-c2ccc[nH]2)nc2ccccc12)C1CCCCN1 (stereo not given)
pIC50 [1]: < 4.30

O[C@H](c1cc(-c2ccc(Cl)cc2)nc2ccccc12)[C@@H]1CCCCN1
pIC50 [1]: 5.42 | Activity (U3013MG [2]): Active | Cmax [3]: 1970 ng/mL | Cmax [4]: 4840 ng/mL | AUC(0-t) at 144 h [5]: 53.1 µg·h/mL | AUC(0-t) at 144 h [6]: 400 µg·h/mL | Tlast [7]: 144 h | Tlast [8]: 144 h | half-life [9]: 72 h | half-life [10]: 65 h | bioavailability [11]: 75.2% | AUC(0-t) at 144 h [12]: 62 µg·h/mL | AUC(0-t) at 144 h [13]: 246 µg·h/mL | Tlast [14]: 144 h | Tlast [15]: 144 h | half-life [16]: 81 h | Activity [17]: Non-Toxic | Activity [18]: Non-Toxic | Activity [19]: Non-Toxic | Activity [20]: Non-Toxic | Activity [21]: Non-Toxic | Activity [22]: Non-Toxic | fraction unbound at 5 µM [23]: 0.0137 | Kp at 144 h [24]: 2 | Activity [25]: Non-Toxic | Activity (U3013MG [26]): Active | Activity [27]: Non-Toxic

OC(c1cc(-c2ccc(Cl)cc2)nc2ccccc12)C1CCCCN1 (stereo not given)
pIC50 [28]: 5.50

O[C@H](c1cc(-c2ccc(C(F)(F)F)cc2)nc2ccccc12)[C@@H]1CCCCN1 (relative stereo)
pIC50 [1]: 4.87

OC(c1cc(-c2cncnc2)nc2ccccc12)C1CCCCN1 (stereo not given)
pIC50 [1]: < 4.30

O[C@@H](c1cc(-c2ccc(Cl)cc2)nc2ccccc12)[C@H]1CCCCN1
pIC50 [1]: 5.46 | Cmax [3]: 777 ng/mL | Cmax [4]: 1490 ng/mL | AUC(0-t) at 144 h [5]: 12.2 µg·h/mL | AUC(0-t) at 144 h [6]: 157 µg·h/mL | Tlast [7]: 144 h | Tlast [8]: 144 h | half-life [9]: 67 h | half-life [10]: 96 h | bioavailability [11]: 89% | AUC(0-t) at 144 h [12]: 14.1 µg·h/mL | AUC(0-t) at 144 h [13]: 183 µg·h/mL | Tlast [14]: 144 h | Tlast [15]: 144 h | half-life [29]: 48 h | half-life [16]: 69 h | Activity [17]: Non-Toxic | Activity [18]: Non-Toxic | Activity [19]: Non-Toxic | Activity [20]: Non-Toxic | Activity [21]: Non-Toxic | Activity [22]: Non-Toxic | fraction unbound at 5 µM [23]: 0.0059

Cc1ccc(-c2cc(C(O)C3CCCCN3)c3ccccc3n2)o1 (stereo not given)
pIC50 [1]: < 4.30

O[C@H](c1cc(-c2ccc(Cl)cc2)nc2ccccc12)[C@H]1CCCCN1 (single isomer, unassigned)
pIC50 [1]: 4.98 | Activity (U3013MG [2]): inactive

O[C@H](c1cc(-c2ccc(C(F)(F)F)nc2)nc2ccccc12)[C@@H]1CCCCN1 (relative stereo)
pIC50 [1]: 4.42

OC(c1cc(-c2ccncc2)nc2ccccc12)C1CCCCN1 (stereo not given)
pIC50 [1]: < 4.30
